Data taken from ChEMBL document CHEMBL2311285, “3-Thiomorpholin-8-oxo-8H-acenaphtho [1,2-b] pyrrole-9-carbonitrile (S1) derivatives as pan-Bcl-2-inhibitors of Bcl-2, Bcl-xL and Mcl-1” (Bioorg Med Chem, 2013).
Converted amounts (≈) assume the structure as drawn. The source made the active and inactive calls. The rule behind the calls is not given here.

Key:
[1] = target: T1, Apoptosis regulator Bcl-2 (Homo sapiens, UniProt P10415); assay: Binding affinity to human Bcl-2 (unknown origin) by biotin-Bim displacement based ELISA
[2] = target: T2, Induced myeloid leukemia cell differentiation protein Mcl-1 (Homo sapiens, UniProt Q07820); assay: Binding affinity to cMcl-1 (residues 171 to 327) (unknown origin) by biotin-Bim displacement based ELISA
Outline: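 Competitive ELISA: biotin-Bim (residues 81-106) at 0.09 µg/mL in blocking buffer bound to streptavidin-coated wells for 1.5 h. Serial compound dilutions (from 10 mM DMSO stock) containing 0.01% Triton X-100 preincubated 1 h with 20 nM His-tagged protein in PBS, then transferred to wells for 2 h. Anti-His-HRP added for 1 h, then TMB for 30 min, stopped with H2SO4. Room temperature throughout.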

[3] = target: T1, Apoptosis regulator Bcl-2; assay: Binding affinity to human Bcl-2 (unknown origin) by ITC assay
[4] = target: T2, Induced myeloid leukemia cell differentiation protein Mcl-1; assay: Binding affinity to cMcl-1 (residues 171 to 327) (unknown origin) by ITC assay
Outline: (§1)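 ITC at 25 °C in 20 mM Tris pH 8.0, 150 mM NaCl, 1% DMSO. For wild-type versus R263A comparison, 16 × 2.5 µL injections of 500 µM compound into 50 µM protein. Data were corrected against a buffer-only cell titrated with compound and fitted to a one-site model to give Kd.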

Bcl-2-like protein 1 = Bcl-2-like protein 1 (Homo sapiens, UniProt Q07817); assay: Binding affinity to N-terminal 8xHis tagged cBcl-XL (unknown origin) expressed in Escherichia coli BL21 (DE3) by ELISA
[5] = target: Induced myeloid leukemia cell differentiation protein Mcl-1 (Homo sapiens, UniProt Q07820, R263A); assay: Binding affinity to cMcl-1 R263A mutant (unknown origin) by ITC assay; type: single protein; outline: as §1
[6] = Solubility in 1% DMSO/H2O; type: physicochemical
MCF7 = assay: Induction of apoptosis in human MCF7 cells assessed as cytochrome c release at 5 uM incubated for 12 hrs in presence of Bax/Bak ShRNA by Western blotting method; type: functional, cell-based
Outline: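 Wild-type MCF-7 cells and Bax/Bak shRNA-transfected MCF-7 cells were treated with 5 µM compound. Cytochrome c was detected by western blot in the S-100 cytosolic fraction, obtained from digitonin lysis and centrifugation.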

HL-60 = assay: Induction of apoptosis in human HL60 cells assessed as cytochrome c release at 5 uM incubated for 12 hrs by Western blotting method; type: functional, cell-based
Outline: (§2)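 Cells treated 12 h with 5 µM compound, then lysed in digitonin lysis buffer. After centrifugation, the cytosolic supernatant (S-100) was probed for cytochrome c by western blot. A parallel harvest was used for Mcl-1/Bak and Bcl-2/Bax co-immunoprecipitation.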

K562 = assay: Induction of apoptosis in human K562 cells assessed as cytochrome c release at 5 uM incubated for 12 hrs by Western blotting method; type: functional, cell-based; outline: as §2

T1 sequence (P10415 whole entry, the tested form may be a part): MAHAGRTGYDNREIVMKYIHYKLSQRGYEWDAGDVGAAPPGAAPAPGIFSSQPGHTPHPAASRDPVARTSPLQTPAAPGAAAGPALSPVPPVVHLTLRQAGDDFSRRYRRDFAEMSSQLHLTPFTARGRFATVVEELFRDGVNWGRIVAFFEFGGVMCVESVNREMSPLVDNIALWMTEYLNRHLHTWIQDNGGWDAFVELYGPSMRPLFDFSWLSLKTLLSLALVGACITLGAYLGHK
T2 sequence (Q07820 whole entry, the tested form may be a part): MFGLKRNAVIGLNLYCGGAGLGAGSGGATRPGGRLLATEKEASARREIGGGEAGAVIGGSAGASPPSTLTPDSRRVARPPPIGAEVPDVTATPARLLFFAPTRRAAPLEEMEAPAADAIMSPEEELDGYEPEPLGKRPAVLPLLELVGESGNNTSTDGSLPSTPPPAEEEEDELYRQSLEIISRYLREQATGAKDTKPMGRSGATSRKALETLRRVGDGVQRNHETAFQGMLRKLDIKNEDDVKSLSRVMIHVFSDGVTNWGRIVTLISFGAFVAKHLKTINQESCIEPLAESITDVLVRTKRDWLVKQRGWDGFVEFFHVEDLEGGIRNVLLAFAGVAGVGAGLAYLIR
Sequence of Induced myeloid leukemia cell differentiation protein Mcl-1 (Homo sapiens, UniProt Q07820, R263A) (Q07820 whole entry R263A): as the sequence (Q07820 whole entry, the tested form may be a part) above, with R263A counted along it
Sequence of Bcl-2-like protein 1 (Q07817 whole entry): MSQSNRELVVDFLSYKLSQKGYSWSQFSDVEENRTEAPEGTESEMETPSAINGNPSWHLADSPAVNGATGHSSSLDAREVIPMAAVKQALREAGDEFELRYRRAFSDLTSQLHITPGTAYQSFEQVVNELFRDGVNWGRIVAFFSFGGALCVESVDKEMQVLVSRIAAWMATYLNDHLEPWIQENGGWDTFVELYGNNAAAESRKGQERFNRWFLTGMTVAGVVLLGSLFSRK

Row | SMILES | IC50 [1] [nM] | IC50 [2] [nM] | Kd [3] [nM] | Kd ([4]; read-out: pKd (converted)) [nM] | IC50 (Bcl-2-like protein 1) [nM] | Kd ([4]; read-out: Kd) [nM] | Kd [5] [nM] | solubility [6] [µg/mL] | Activity (MCF7) | Activity (HL-60) | Activity (K562)
1 | CCCCCCNC1=C2C(=NC1=O)c1cccc3c(Sc4ccc(N)cc4)ccc2c13 | 80 | 30 | 79.4 | 29.5 | 71 |  |  |  |  |  | 
2 | CCCCNC1=C2C(=NC1=O)c1cccc3c(N4CCSCC4)ccc2c13 | 198 | 79 | 200 | 79.4 | 171 |  |  |  |  |  | 
3 | N#CC1=C2C(=NC1=O)c1cccc3c(N4CCSCC4)ccc2c13 | 715 | 95 | 708 | 95.5 | 625 | 954 | 28700 | 2 (≈ 6.04 µM) |  |  | 
4 | O=C1N=C2C(=C1NCc1ccccc1)c1ccc(N3CCSCC3)c3cccc2c13 | > 10000 | 521 |  |  |  |  |  |  |  |  | 
5 | N#CC1=C2C(=NC1=O)c1cccc3c(Sc4ccc(N)cc4)ccc2c13 | 331 | 90 | 331 | 91.2 | 291 |  |  |  |  |  | 
6 | CCCCNC1=C2C(=NC1=O)c1cccc3c(Oc4ccc(C(C)C)cc4)ccc2c13 | 322 | 141 | 324 | 141 | 283 |  |  |  |  |  | 
7 | CCCCCCNC1=C2C(=NC1=O)c1cccc3c(Oc4ccc(C(C)C)cc4)ccc2c13 | 184 | 75 | 182 | 79.4 | 162 | 802 | 19200 |  |  |  | 
8 | CCCOC(=O)C1=C2C(=NC1=O)c1cccc3c(N4CCSCC4)ccc2c13 | 2100 | > 10000 |  |  |  |  |  |  |  |  | 
9 | CCCCNC1=C2C(=NC1=O)c1cccc3c(Sc4ccc(OC)cc4)ccc2c13 | 356 | 150 | 355 | 151 | 315 |  |  |  |  |  | 
10 | O=C1N=C2C(=C1NCCCc1ccccc1)c1ccc(N3CCSCC3)c3cccc2c13 | 49 | 15 | 49 | 15.1 | 43 |  |  |  |  |  | 
11 | CC(C)c1ccc(Oc2ccc3c4c(cccc24)C2=NC(=O)C(NCCCc4ccccc4)=C23)cc1 | 42 | 39 | 41.7 | 38.9 | 37 |  |  |  |  |  | 
12 | CC(C)NC1=C2C(=NC1=O)c1cccc3c(N4CCSCC4)ccc2c13 | > 10000 | 2500 |  |  |  |  |  |  |  |  | 
13 | CCCCCCNC1=C2C(=NC1=O)c1cccc3c(N4CCSCC4)ccc2c13 | 96 | 37 | 95.5 | 37.2 | 85 |  |  |  |  |  | 
14 | CCCCCCNC1=C2C(=NC1=O)c1cccc3c(Sc4ccc(OC)cc4)ccc2c13 | 206 | 78 | 204 | 77.6 | 181 |  |  |  |  |  | 
15 | Cc1cc2c(C(C)C)c(O)c(O)c(C=O)c2c(O)c1-c1c(C)cc2c(C(C)C)c(O)c(O)c(C=O)c2c1O [GOSSYPOL] |  |  |  |  |  | 2320 |  |  | Active |  | 
16 | Nc1ccc(Sc2ccc3c4c(cccc24)C2=NC(=O)C(NCCCc4ccccc4)=C23)cc1 | 20 | 10 | 20 | 10 | 18 | 105 | 2340 | 18 (≈ 39 µM) | inactive | Active | Active
17 | COc1ccc(Sc2ccc3c4c(cccc24)C2=NC(=O)C(C#N)=C23)cc1 | 945 | 388 | 955 | 389 | 833 |  |  |  |  |  | 
18 | O=C1N=C2C(=C1NCCCCCc1ccccc1)c1ccc(N3CCSCC3)c3cccc2c13 | 1300 | 1100 |  |  |  |  |  |  |  |  | 
19 | CC(C)c1ccc(Oc2ccc3c4c(cccc24)C2=NC(=O)C(C#N)=C23)cc1 | 739 | 321 | 759 | 324 | 650 |  |  |  |  |  | 
20 | CCCCNC1=C2C(=NC1=O)c1cccc3c(Sc4ccc(N)cc4)ccc2c13 | 190 | 50 | 191 | 50.1 | 165 | 512 | 12800 | 27 (≈ 67.6 µM) | inactive | Active | Active
21 | CCCCCNC1=C2C(=NC1=O)c1cccc3c(N4CCSCC4)ccc2c13 |  | 37 |  |  |  |  |  |  |  |  | 
22 | CCOC(=O)C1=C2C(=NC1=O)c1cccc3c(N4CCSCC4)ccc2c13 | 2200 | > 10000 |  |  |  |  |  |  |  |  | 
23 | O=C1N=C2C(=C1NCCCc1ccccc1)c1ccc(Sc3ccc(OO)cc3)c3cccc2c13 | 57 | 42 | 57.5 | 41.7 | 53 |  |  |  |  |  | 
